# Compounds with a hit are over-represented: about 3.5% of the library has one in this group of screens.
# HIV Env fusion – inhibitors of HIV-1 Env-driven cell-cell fusion, primary screen, HeLa-JRFL effector, CEM21 target cells, luciferase; inhibition, % at 12.3 µM; 360,000 tested, 1.1% active; AID 651610, 2012;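 active = mean replicate inhibition score of at least 50 and every replicate individually at or above 50; inconclusive = only one of the two criteria met; inactive = mean below 50 and not all replicates reaching 50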
# MITF act – activators of MITF-driven TRPM1 promoter reporter, primary screen, cell-based, SK-MEL-5, luciferase, single point | SK-MEL-5 TRPM1-promoter luciferase, 24 h; % of positive control, neutral wells = 0 | activation, % at 12.5 µM | 300,000 tested, 0.75% active;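 active = mean activation of at least 80% with every replicate also reaching 80%; inconclusive = mean reaches 80% but some replicate falls short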
# Cneo AK release – Cryptococcus neoformans cell lysis inducers, primary screen, AK release luminescence, single concentration. C. neoformans lysis, adenylate kinase release luminescence, 4 h; normalised: neutral wells 0, clomiphene wells 100. lysis activity, % at 15 µM. 360,000 tested, 0.2% active;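 active = mean lysis activity across replicates of at least 80%, whatever share of replicates individually reach that level; inactive = mean lysis activity below 80%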
#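 read-out = cell lysis signal | test system = log-phase Cryptococcus neoformans yeast cells | input = cells at 5 × 10^6 per mL | medium = fresh YPD growth medium | signal = luminescent adenylate kinase detection reagent | timing = 4 h at 37 °C static, read 1 h later | dosing = single dose | controls = Clomiphene as positive lysis control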
# ERAP1 HTS inh – human ERAP1 aminopeptidase inhibitors, primary screen, biochemical, single point, plate reader | 340,000 tested, 0.15% active | recombinant ERAP1, Leu-AMC fluorescence, 60 min | inhibition, % at 10.7 µM | AID 652197, 2013;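 active = mean replicate inhibition of at least 30%, or all replicates individually reaching that 30% level; inactive = mean below 30% and not every replicate reaching it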
# Target sequence (Q9NZ08 whole entry, looked up): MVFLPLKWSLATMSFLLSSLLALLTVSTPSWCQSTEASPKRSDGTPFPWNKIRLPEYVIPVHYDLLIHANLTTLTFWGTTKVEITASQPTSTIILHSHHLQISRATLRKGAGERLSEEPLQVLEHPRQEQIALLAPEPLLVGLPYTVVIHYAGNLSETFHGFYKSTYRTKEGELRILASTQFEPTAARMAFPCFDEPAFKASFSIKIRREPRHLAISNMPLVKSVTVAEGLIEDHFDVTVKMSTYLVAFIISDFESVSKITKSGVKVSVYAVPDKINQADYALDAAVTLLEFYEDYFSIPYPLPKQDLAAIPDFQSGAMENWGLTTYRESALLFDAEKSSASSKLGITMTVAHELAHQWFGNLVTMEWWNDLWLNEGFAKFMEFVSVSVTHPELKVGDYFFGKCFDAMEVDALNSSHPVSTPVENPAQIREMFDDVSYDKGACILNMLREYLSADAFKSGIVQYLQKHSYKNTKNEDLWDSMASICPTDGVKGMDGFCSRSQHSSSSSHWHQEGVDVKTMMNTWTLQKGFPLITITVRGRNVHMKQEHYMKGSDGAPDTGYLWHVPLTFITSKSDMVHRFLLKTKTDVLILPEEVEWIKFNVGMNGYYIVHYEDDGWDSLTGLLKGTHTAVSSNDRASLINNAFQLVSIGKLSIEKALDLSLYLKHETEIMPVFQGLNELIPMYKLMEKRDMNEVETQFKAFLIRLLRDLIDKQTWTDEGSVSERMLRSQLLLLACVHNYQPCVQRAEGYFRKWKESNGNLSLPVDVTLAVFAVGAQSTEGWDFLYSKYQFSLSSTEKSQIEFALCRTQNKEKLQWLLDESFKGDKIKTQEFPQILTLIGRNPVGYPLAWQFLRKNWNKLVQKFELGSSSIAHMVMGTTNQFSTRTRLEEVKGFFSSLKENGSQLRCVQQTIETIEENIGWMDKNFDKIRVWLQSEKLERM
# Wnt bcat act – Wnt/beta-catenin pathway activators, primary screen, cell-based, plate reader, single point. Wnt/beta-catenin reporter cell assay, activator. activation, % at 9.35 µM. 300,000 tested, 1.2% active. AID 743398, 2014; in the data active = activation above about 30%, passing the limit was not always enough; inconclusive = no clear call, values can overlap the other calls
# esBAF inh – Bmi1 luciferase reporter increase in mESCs, primary screen, esBAF inhibitor project, mouse ES cells, Bmi1 luciferase knock-in, single point | 24 h; 100% = twice the neutral-well signal | reporter increase, % at 12.5 µM | 350,000 tested, 2% active; in the data active = activation above about 40%; inconclusive = no clear call, values can overlap the other calls;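 note: a rise in the Bmi1 reporter signal indicates esBAF inhibition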
# Numbers stand for hits; – = inactive; ? = inconclusive; · = no result shown; [ ] = dose if it differs, or a comment.
SMILES,HIV Env fusion,MITF act,Cneo AK release,ERAP1 HTS inh,Wnt bcat act,esBAF inh
CC12CN(C(=O)c3ccccc3Br)CC(C)(CN(C(=O)c3ccccc3Br)C1)C2=O,–,·,·,–,40.8,–
N#Cc1cccc(-c2ccc([C@@H]3[C@@H](CO)N4CCCCN(Cc5ccccc5F)C[C@@H]34)cc2)c1,·,·,–,–,·,–
CC1CCN(C(=O)c2cc3ccccc3c(=O)o2)CC1,–,–,–,–,–,·
Cc1c(C(=O)Nc2ccccc2)cnn1-c1ccccc1,–,–,·,–,63.0,·
CCOC(=O)C1CCN(C(=O)c2ccc(Cl)c(Cl)c2)CC1,·,–,–,·,·,–
COCC(=O)N(C)C[C@H]1Oc2cc(C#CC(C)(C)O)ccc2S(=O)(=O)N([C@@H](C)CO)C[C@@H]1C,–,·,–,–,·,–
O=C(C[C@@H]1CC[C@H]2[C@@H](COC[C@@H](O)CN2Cc2nccs2)O1)NCc1ccccc1F,·,·,–,–,·,–
O=C(C[C@H]1C[C@H]2c3cc(NC(=O)Cc4ccncc4)ccc3O[C@H]2[C@@H](CO)O1)NCc1ccncc1,93.4[16.7 µM],·,–,–,·,–
CCSc1nc(N)nc(-c2cccs2)c1C#N,·,–,–,·,–,49
CC(C)(C)c1ccc(-c2cc(NC(=O)Cc3c[nH]c4ccccc34)ccc2Nc2cccnc2)cc1,74,·,·,–,–,·
O=C(N[C@H]1CC[C@H](CCn2cc(-c3ccccn3)nn2)O[C@@H]1CO)c1cccnc1,–,·,–,–,·,–
Cc1cc(C)c2c(N)c(C(=O)Nc3ccc(C)c(C)c3)sc2n1,–,126.4,–,–,–,–
COc1ccc(OC)c(NC(=O)C2(C)CCN2CCOc2ccccc2)c1 (stereo unspecified),66,·,–,–,–,–
O=C(NCc1ccccc1F)c1ccc2c(c1)OCO2,–,–,–,·,–,–
CCOC(=O)C1CCCN(C(=O)c2ccc3c(c2)C(C)(C)CCC3(C)C)CC1 (stereo unspecified),60,·,–,–,·,–
CCc1nc(SCc2ccc(Cl)cc2)n[nH]1,–,–,·,–,–,·
O=C(Nc1ccccc1)N1CCCCN2[C@H](C1)[C@H](c1ccc(C#CC3CC3)cc1)[C@@H]2CO,·,·,108,–,·,·
CC(=O)c1ccc(N(C(=O)Cn2nnc(-c3ccccc3)n2)C(C(=O)NC2CCCCC2)c2ccccn2)cc1 (stereo unspecified),–,–,–,·,–,–
CCC(=O)N1CCN(c2nc3ccccc3s2)CC1,·,–,·,·,·,·
CC(C)C[C@H](NC(=O)c1nc[nH]c1C(=O)N[C@@H](CC(C)C)C(=O)OCc1ccccc1)C(=O)OCc1ccccc1,71,–,–,–,–,–
COc1ccccc1-c1ccc2c(c1)C(C)(Cc1cccc(C#N)c1)C(=O)N2 (stereo unspecified),101,·,–,–,–,–
CCC(=O)Nc1ccc2c(c1)C(=O)N(C)C[C@@H](OC)[C@H](C)CN[C@H](C)CO2,·,·,–,–,·,–
C[C@@H]1CN([C@@H](C)CO)S(=O)(=O)c2ccc(C#Cc3ccncc3)cc2O[C@@H]1CN(C)C(=O)C1CC1,–,·,–,–,·,·
COc1cc(NC(=O)c2cccs2)ccc1NC(=O)c1ccco1,–,92.5,–,·,58.5,91.9
CC(=C/c1ccccc1)/C=N/NC(=O)c1cnccn1,–,·,–,·,–,–
SMILES,HIV Env fusion,MITF act,Cneo AK release,ERAP1 HTS inh,Wnt bcat act,esBAF inh
Cc1ccsc1-c1nc(-c2ccccc2)c(-c2ccccc2)[nH]1,–,·,–,·,53.1,–
CN(C)CC(=O)N1CC(=O)N2[C@H](CO)[C@@H](c3ccc(/C=C/c4ccccc4)cc3)[C@H]2C1,·,·,·,–,·,·
Cc1noc(C)c1S(=O)(=O)Nc1ccc2c(c1)C(=O)N([C@H](C)CO)C[C@H](C)[C@@H](CN(C)S(C)(=O)=O)OCCCC[C@H](C)O2,–,·,–,–,·,–
Cc1n[nH]c(=O)n1-c1ccc(OCc2ccccc2)cc1,–,–,–,–,–,44
COc1ccc(C(=O)NCCOc2ccccc2Cl)c(OC)c1OC,–,88.9,–,–,?,67.6
O=C(Nc1cccc(C(F)(F)F)c1)N1CCC(c2nc(-c3ccc(F)cc3)no2)CC1,69,–,–,–,–,–
O=C(c1ccc(COc2ccccc2[N+](=O)[O-])o1)N1CCCCC1,–,–,·,·,·,·
CCN(CC)S(=O)(=O)c1cc(NC(=O)CCNC(=O)c2ccco2)ccc1C,59,–,–,–,–,–
CCc1ccc(C(=O)Nc2nc(C)cs2)s1,–,–,–,–,?,–
O=C1CCCCC1Sc1nnc(Nc2ccccc2)s1 (stereo unspecified),–,–,–,–,–,71.3
C[C@@H]1CN([C@@H](C)CO)C(=O)Cc2cc(NS(=O)(=O)c3cccs3)ccc2O[C@H]1CN(C)Cc1ccc(Cl)c(Cl)c1,61[16.7 µM],·,–,–,·,–
Cc1ccccc1C(=O)NCCSc1ccccc1,·,96,–,·,·,55
CCn1nnc(NC(=O)c2cc3ccccc3o2)n1,–,–,–,·,·,–
C[C@@H]1CN([C@@H](C)CO)C(=O)Cc2cc(NC(=O)Cn3cnnn3)ccc2O[C@@H]1CN(C)C(=O)Nc1ccc(C(F)(F)F)cc1,–,·,–,–,·,–
CN(C)CCSc1nnc(-c2ccccc2)o1,–,·,–,·,–,–
CC(C)(O)C(=O)N/N=C\c1ccc(OC/C=C/c2ccccc2)cc1,–,104.5,–,–,–,–
Cc1ccc(N2C(=O)N3[C@H](c4cccc(C)c4)[C@@H]4C(=O)N(Cc5ccccc5)C(=O)[C@@H]4[C@]3(C)C2=O)cc1,81,–,–,–,–,–
CCOC(=O)C1CCCN(C(=O)c2ccc(OC)cc2)CC1 (stereo unspecified),–,·,–,–,–,–
COc1cccc(NC(=O)c2ccc3c(c2)N(C)CCS3)c1,–,–,–,–,50,51
COc1ccccc1-c1cc(NC=O)c2ncc(-c3cccc(C(C)=O)c3)n2c1,66.5,·,–,–,–,–
COCCN1Cc2cc3cc(C)ccc3nc2SC1=Nc1ccc(OC)cc1,–,–,·,–,–,·
COc1cccc(C(=O)COC(=O)c2cccs2)c1,–,–,–,–,39,–
CCCNC(=O)N1[C@H](CO)[C@H](c2ccccc2-c2ccc(F)cc2)[C@@H]1C#N,·,·,·,–,·,·
CCC1=[N+](CC(=O)c2ccc(C)cc2)CCn2cccc21,–,–,–,–,–,43.4
Oc1c(C(Nc2nccs2)c2ccc(C(F)(F)F)cc2)ccc2cccnc12 (stereo unspecified),–,–,·,–,–,·
C[C@H](CO)N1C[C@H](C)[C@@H](CN(C)S(=O)(=O)c2cn(C)cn2)Oc2ccc(NC(=O)CCCCCC(=O)Nc3ccccc3N)cc2C1=O,·,·,–,–,·,–
Cc1noc(C)c1NC(=O)Nc1ccc2c(c1)C(=O)N([C@@H](C)CO)C[C@@H](C)[C@@H](CN(C)C(=O)Nc1ccc(F)cc1)O2,–,·,–,·,·,–
C[C@H](CO)N1C[C@H](C)[C@H](CN(C)C(=O)CCCN(C)C)OCCCC[C@H](C)Oc2ccc(NS(C)(=O)=O)cc2C1=O,–,·,–,–,·,–
